# Reference: ChEMBL document CHEMBL4765302, “Design, synthesis and biological evaluation of novel histone deacetylase1/2 (HDAC1/2) and cyclin-dependent Kinase2 (CDK2) dual inhibitors against malignant cancer” (Eur J Med Chem, 2020)
# Calls of active or inactive are those of the source. The calls are words filed in the database; no cut-off is given here.
# Columns and labels:
# A-375 [1] = test: Induction of apoptosis in human A-375 cells assessed as late apoptotic cells at 1 uM incubated for 48 hrs by annexin V-FITC and PI staining based flow cytometry (reference value: 2.24 %); format: functional
# [2] = MRT (0 to t) in ICR mouse at 4 mg/kg, iv measured upto 24 hrs by LC-MS/MS analysis; format: ADME, organism-based; conditions: in vivo
# HeLa [3] = test: Induction of apoptosis in human HeLa cells assessed as viable cells at 1 uM incubated for 48 hrs by annexin V-FITC and PI staining based flow cytometry (reference value: 98.5 %); format: functional; conditions: read-out: Activity
# NCI-H460 [4] = test: Induction of apoptosis in human NCI-H460 cells assessed as necrotic cells at 2 uM incubated for 48 hrs by annexin V-FITC and PI staining based flow cytometry (reference value: 0.632 %); format: functional
# A-375 [5] = test: Induction of apoptosis in human A-375 cells assessed as necrotic cells at 0.5 uM incubated for 48 hrs by annexin V-FITC and PI staining based flow cytometry (reference value: 0.139 %); format: functional
# HCT-116 [6] = test: Induction of apoptosis in human HCT-116 cells assessed as necrotic cells at 2 uM incubated for 48 hrs by annexin V-FITC and PI staining based flow cytometry (reference value: 0.124 %); format: functional
# HCT-116 [7] = test: Induction of apoptosis in human HCT-116 cells assessed as early apoptotic cells at 1 uM incubated for 48 hrs by annexin V-FITC and PI staining based flow cytometry (reference value: 4.14 %); format: functional
# A-375 [8] = test: Induction of apoptosis in human A-375 cells assessed as early apoptotic cells at 1 uM incubated for 48 hrs by annexin V-FITC and PI staining based flow cytometry (reference value: 1.34 %); format: functional
# A-375 [9] = test: Induction of cell cycle arrest in human A-375 cells assessed as G2/M phase at 0.5 uM incubated for 24 hrs by PI staining based flow cytometry (reference value: 13.7 %); format: functional
# Procedure, shortened: (§1)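 Treatment at 2, 1 and 0.5 μM for 24 h, alongside CS055 and roscovitine, against a DMSO (0.1 %) blank. Cells then stained with propidium iodide and analyzed by flow cytometry.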
# HCT-116 [10] = test: Induction of apoptosis in human HCT-116 cells assessed as apoptosis rate at 2 uM incubated for 48 hrs by annexin V-FITC and PI staining based flow cytometry relative to control; format: functional
# CDK2/Cyclin A2 = CDK2/Cyclin A2 (Homo sapiens, UniProt P24941); test: Inhibition of recombinant human N-terminal GST-tagged CDK2/CyclinA2 expressed in baculovirus infected Sf21 cells using histone H1 as substrate incubated for 10 mins by luminescence based assay
# HeLa [11] = test: Induction of apoptosis in human HeLa cells assessed as viable cells at 0.5 uM incubated for 48 hrs by annexin V-FITC and PI staining based flow cytometry (reference value: 98.5 %); format: functional; conditions: read-out: Activity
# NCI-H460 [12] = test: Induction of apoptosis in human NCI-H460 cells assessed as late apoptotic cells at 2 uM incubated for 48 hrs by annexin V-FITC and PI staining based flow cytometry (reference value: 6.11 %); format: functional
# HCT-116 [13] = test: Antitumor activity against human HCT-116 cells xenografted in Balb/c mouse assessed as tumor growth inhibition at 100 mg/kg, ip administered for 21 days and measured on day 21 relative to control; format: functional; conditions: HCT-116, ip, 504 h, time 21 day, read-out: GI
# Procedure, shortened: (§2)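 HCT116 xenografts in BALB/c nude mice. Dosing started when tumours reached 100–300 mm³: intraperitoneal injection once daily for 21 days at 25, 50 or 100 mg/kg, versus blank. Body weight monitored. Tumour growth inhibition computed against blank.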
# NCI-H460 [14] = test: Induction of apoptosis in human NCI-H460 cells assessed as viable cells at 2 uM incubated for 48 hrs by annexin V-FITC and PI staining based flow cytometry (reference value: 90.4 %); format: functional; conditions: read-out: Activity
# NCI-H460 [15] = test: Induction of apoptosis in human NCI-H460 cells assessed as early apoptotic cells at 0.5 uM incubated for 48 hrs by annexin V-FITC and PI staining based flow cytometry (reference value: 2.88 %); format: functional
# A-375 [16] = test: Induction of apoptosis in human A-375 cells assessed as necrotic cells at 1 uM incubated for 48 hrs by annexin V-FITC and PI staining based flow cytometry (reference value: 0.139 %); format: functional
# A-375 [17] = test: Inhibition of HDAC in human A-375 cells assessed as increase the acetylation of histone H3 at 1 uM incubated for 12 hrs by DAPI and immunofluorescence staining based confocal microscopic analysis; format: cell-based
# NCI-H460 [18] = test: Antiproliferative activity against human H460 cells assessed as reduction in cell growth at 8 uM incubated for 72 hrs by CCK-8 assay relative to control; format: functional
# HCT-116 [19] = test: Induction of apoptosis in human HCT-116 cells assessed as late apoptotic cells at 0.5 uM incubated for 48 hrs by annexin V-FITC and PI staining based flow cytometry (reference value: 1.88 %); format: functional
# A-375 [20] = test: Induction of apoptosis in human A375 cells assessed as apoptosis rate at 2 uM incubated for 48 hrs by annexin V-FITC and PI staining based flow cytometry relative to control; format: functional
# A-375 [21] = test: Induction of cell cycle arrest in human A-375 cells assessed as reduction in G0/G1 phase at 0.5 to 2 uM incubated for 24 hrs by PI staining based flow cytometry; format: functional; conditions: dose 0.5-2 µM; procedure, shortened: as §1
# [22] = Tmax in ICR mouse at 20 mg/kg, ip measured upto 24 hrs by LC-MS/MS analysis; conditions: in vivo
# HCT-116 [23] = test: Antitumor activity against human HCT-116 cells xenografted in Balb/c mouse assessed as tumor growth inhibition at 50 mg/kg, ip administered for 21 days and measured on day 21 relative to control; format: functional; conditions: HCT-116, ip, 504 h, time 21 day, read-out: GI; procedure, shortened: as §2
# HCT-116 [24] = test: Induction of apoptosis in human HCT-116 cells assessed as necrotic cells incubated for 48 hrs by annexin V-FITC and PI staining based flow cytometry; format: functional, cell-based; conditions: dose 0.5-2 µM
# A-375 [25] = test: Induction of apoptosis in human A-375 cells assessed as necrotic cells at 2 uM incubated for 48 hrs by annexin V-FITC and PI staining based flow cytometry (reference value: 0.139 %); format: functional
# HCT-116 [26] = test: Induction of apoptosis in human HCT-116 cells assessed as necrotic cells at 1 uM incubated for 48 hrs by annexin V-FITC and PI staining based flow cytometry (reference value: 0.124 %); format: functional
# NCI-H460 [27] = test: Cytotoxicity against human NCI-H460 cells assessed as effect on cell morphology at 0.5 to 8 micromol incubated for 48 hrs by microscopic analysis; format: functional, cell-based; conditions: dose 0.5-8 µmol
# Procedure, shortened: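 Five cancer cell lines treated with compound or DMSO (0.1 %) for 48 h. Morphology inspected by light microscopy at 10× objective.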
# NCI-H460 [28] = test: Induction of apoptosis in human NCI-H460 cells assessed as late apoptotic cells at 1 uM incubated for 48 hrs by annexin V-FITC and PI staining based flow cytometry (reference value: 6.11 %); format: functional
# HeLa [29] = test: Induction of cell cycle arrest in human HeLa cells assessed as G2/M phase at 0.5 uM incubated for 24 hrs by PI staining based flow cytometry (reference value: 7.89 %); format: functional; procedure, shortened: as §1
# HeLa [30] = test: Induction of apoptosis in human HeLa cells assessed as necrotic cells incubated for 48 hrs by annexin V-FITC and PI staining based flow cytometry; format: functional, cell-based; conditions: dose 0.5-2 µM
smiles,measurement,setting,value
Cc1ccc(Nc2nc(Cl)nc3c2ncn3Cc2ccc(C(=O)Nc3ccccc3N)cc2)cc1,Activity,A-375 [1],83.4%
same,MRT last at 24 h,[2],0.563 h
same,viability at 1 µM,HeLa [3],85.2%
same,Activity,NCI-H460 [4],9.03%
same,Activity,A-375 [5],0.852%
same,Activity,HCT-116 [6],0.639%
same,Activity,HCT-116 [7],72.1%
same,Activity,A-375 [8],8%
same,Activity,A-375 [9],57.03%
same,Activity,HCT-116 [10],89.6%
same,IC50,CDK2/Cyclin A2,800 nM
same,viability at 0.5 µM,HeLa [11],89.9%
same,Activity,NCI-H460 [12],47.1%
same,inhibition in vivo at 100 mg/kg,HCT-116 [13],44%
same,viability at 2 µM,NCI-H460 [14],31.9%
same,Activity,NCI-H460 [15],6.74%
same,Activity,A-375 [16],0.566%
same,inhibition,A-375 [17],Active
same,inhibition at 8 µM,NCI-H460 [18],82.5%
same,Activity,HCT-116 [19],16.6%
same,Activity,A-375 [20],91.99%
same,Activity,A-375 [21],Active
same,Tmax,[22],2 h
same,inhibition in vivo at 50 mg/kg,HCT-116 [23],40%
same,Activity,HCT-116 [24],Dose-dependent effect
same,Activity,A-375 [25],0.453%
same,Activity,HCT-116 [26],0.65%
same,Activity,NCI-H460 [27],Active
same,Activity,NCI-H460 [28],17.5%
same,Activity,HeLa [29],51.85%
same,Activity,HeLa [30],Dose-dependent effect
